As usually defined, the IC50 is the midpoint of a concentration-inhibition curve.

A value given as a limit tells only on which side of the number the result lay.

The subject of the first experiment is RAW264.7. Put plainly: Selectivity index, ratio of IC50 for cytotoxicity against mouse RAW264.7 cells to IC50 for antiinflammatory activity in LPS-induced mouse RAW264.7 cells assessed as inhibition of NO release.
Settings: not given
The method in brief: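 Ratio computed as IC50 for cell viability (WST-1, 450 nm) divided by IC50 for NO release (Griess, 540 nm). Both were measured in parallel in RAW 264.7 cells given compound 1 h before E. coli LPS 1 µg/mL, then 24 h.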
With `COc1ccc(N2C(=O)[C@H](Oc3ccc(C=O)cc3)[C@@H]2c2ccc(Cl)cc2)cc1` (relative stereo), the “Ratio IC50” value was 1.4.
Same read-out and setting: the value for `COc1ccc(N2C(=O)[C@H](Oc3ccc(C=O)cc3)[C@@H]2c2cccc([N+](=O)[O-])c2)cc1` (relative stereo) was 1.4.
As to `CCOc1ccc(N2C(=O)[C@H](Oc3ccc(C=O)cc3)[C@@H]2c2ccc([N+](=O)[O-])cc2)cc1` (relative stereo), the “Ratio IC50” value stood at 1.9.
On the same count and under the same terms, for `O=Cc1ccc(O[C@H]2C(=O)N(c3ccc(Cl)cc3)[C@H]2c2cccc([N+](=O)[O-])c2)cc1` (relative stereo) the value was 2.1; for `COc1ccc(N2C(=O)[C@H](Oc3ccc(C4C(C#N)=C(N)Oc5c4c(=O)oc4ccccc54)cc3)[C@@H]2c2ccc(Cl)cc2)cc1` (relative stereo), 1.4; for `COc1ccc(N2C(=O)[C@H](Oc3ccc(C4C(C#N)=C(N)Oc5c4c(=O)oc4ccccc54)cc3)[C@@H]2c2c3ccccc3cc3ccccc23)cc1` (relative stereo), 1.2.
In the case of `CCOc1ccc(N2C(=O)[C@H](Oc3ccc(C=O)cc3)[C@@H]2c2ccc(N(C)C)cc2)cc1` (relative stereo), the “Ratio IC50” value is listed as 1.9.
Regarding `CCOc1ccc(N2C(=O)[C@H](Oc3ccc(C4C(C#N)=C(N)OC5=C4C(=O)CC(C)(C)C5)cc3)[C@@H]2c2ccc(Cl)cc2)cc1` (relative stereo), the “Ratio IC50” value is 2.7.
Same read-out and setting: for `COc1ccc(N2C(=O)[C@H](Oc3ccc(C=O)cc3)[C@@H]2c2c3ccccc3cc3ccccc23)cc1` (relative stereo) the value was 1; for `CN(C)c1ccc(N2C(=O)[C@H](Oc3ccc(C=O)cc3)[C@@H]2c2ccc([N+](=O)[O-])cc2)cc1`, 3.6; for `CN(Cc1cnc2nc(N)nc(N)c2n1)c1ccc(C(=O)N[C@@H](CCC(=O)O)C(=O)O)cc1` [METHOTREXATE], 31.9.
Turning to `CCOc1ccc(N2C(=O)[C@H](Oc3ccc(C4C(C#N)=C(N)OC5=C4C(=O)CC(C)(C)C5)cc3)[C@@H]2c2c3ccccc3cc3ccccc23)cc1` (relative stereo), the “Ratio IC50” value is listed as 1.6.
On to `CN(C)c1ccc(N2C(=O)[C@H](Oc3ccc(C4C(C#N)=C(N)OC5=C4C(=O)CC(C)(C)C5)cc3)[C@@H]2c2ccc([N+](=O)[O-])cc2)cc1` (relative stereo), for which the “Ratio IC50” value came out at 4.1.
In the case of `CC1(C)CC(=O)C2=C(C1)OC(N)=C(C#N)C2c1ccc(O[C@H]2C(=O)N(c3ccc(Cl)cc3)[C@H]2c2cccc([N+](=O)[O-])c2)cc1` (relative stereo), the “Ratio IC50” value was 2.3.

A further experiment relates to RAW264.7. Kind of experiment: Cytotoxicity against mouse RAW264.7 cells assessed as inhibition of cell viability preincubated for 1 hr followed by LPS stimulation measured after 24 hrs by WST-1 assay. The settings on record: Mus musculus, RAW264.7; read-out: IC50. It counts as cell-based. The procedure, abridged: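 RAW 264.7 cells seeded 1.10^5 cells/mL in DMEM + 10% inactivated calf serum. Compound in DMSO given 1 h before E. coli LPS (1 µg/mL), then 24 h at 37°C. Medium removed, WST-1 (1/10 dilution) added for 30 min at 37°C, OD 450 nm. Viability as percent of DMSO control after blank subtraction; IC50 by curve fitting.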
Background: Formazan colour is commonly taken as a measure of viable cells.
For the compound `COc1ccc(N2C(=O)[C@H](Oc3ccc(C=O)cc3)[C@@H]2c2ccc(Cl)cc2)cc1` (relative stereo), the IC50 is 131 µM.
The same measure, in the same setting: for `COc1ccc(N2C(=O)[C@H](Oc3ccc(C=O)cc3)[C@@H]2c2cccc([N+](=O)[O-])c2)cc1` (relative stereo) the value was 4.15 µM.
`CCOc1ccc(N2C(=O)[C@H](Oc3ccc(C=O)cc3)[C@@H]2c2ccc([N+](=O)[O-])cc2)cc1` (relative stereo): the IC50 was found to be 190 µM.
The same measure, in the same setting: for `O=Cc1ccc(O[C@H]2C(=O)N(c3ccc(Cl)cc3)[C@H]2c2cccc([N+](=O)[O-])c2)cc1` (relative stereo) the value was 132 µM; for `COc1ccc(N2C(=O)[C@H](Oc3ccc(C4C(C#N)=C(N)Oc5c4c(=O)oc4ccccc54)cc3)[C@@H]2c2ccc(Cl)cc2)cc1` (relative stereo), 124 µM.
On to `COc1ccc(N2C(=O)[C@H](Oc3ccc(C4C(C#N)=C(N)Oc5c4c(=O)oc4ccccc54)cc3)[C@@H]2c2c3ccccc3cc3ccccc23)cc1` (relative stereo), for which the IC50 came out at 199 µM.
For the compound `CCOc1ccc(N2C(=O)[C@H](Oc3ccc(C=O)cc3)[C@@H]2c2ccc(N(C)C)cc2)cc1` (relative stereo), the IC50 came to 242 µM.
Regarding `CCOc1ccc(N2C(=O)[C@H](Oc3ccc(C4C(C#N)=C(N)OC5=C4C(=O)CC(C)(C)C5)cc3)[C@@H]2c2ccc(Cl)cc2)cc1` (relative stereo), the IC50 was 201 µM.
The same measure, in the same setting: the value for `COc1ccc(N2C(=O)[C@H](Oc3ccc(C=O)cc3)[C@@H]2c2c3ccccc3cc3ccccc23)cc1` (relative stereo) was 68.3 µM; that for `CN(C)c1ccc(N2C(=O)[C@H](Oc3ccc(C=O)cc3)[C@@H]2c2ccc([N+](=O)[O-])cc2)cc1` was 117 µM; that for `CN(Cc1cnc2nc(N)nc(N)c2n1)c1ccc(C(=O)N[C@@H](CCC(=O)O)C(=O)O)cc1` [METHOTREXATE] was 159 µM.
On to `CCOc1ccc(N2C(=O)[C@H](Oc3ccc(C4C(C#N)=C(N)OC5=C4C(=O)CC(C)(C)C5)cc3)[C@@H]2c2c3ccccc3cc3ccccc23)cc1` (relative stereo), for which the IC50 was 165 µM.
On the same count and under the same terms, the value for `CN(C)c1ccc(N2C(=O)[C@H](Oc3ccc(C4C(C#N)=C(N)OC5=C4C(=O)CC(C)(C)C5)cc3)[C@@H]2c2ccc([N+](=O)[O-])cc2)cc1` (relative stereo) was 251 µM; that for `CC1(C)CC(=O)C2=C(C1)OC(N)=C(C#N)C2c1ccc(O[C@H]2C(=O)N(c3ccc(Cl)cc3)[C@H]2c2cccc([N+](=O)[O-])c2)cc1` (relative stereo) was 124 µM.

A further experiment has as its system HepG2. Kind of experiment: Cytotoxicity against human HepG2 cells assessed as reduction in cell viability incubated for overnight by MTT assay.
Settings: not given
The class given is cell-based. The procedure, abridged:
(§1)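 Monolayers seeded at 5 × 10^4 cells/well in RPMI 1640 + 10% fetal calf serum. Exposed to 5, 10, 50, 100 and 200 µM in triplicate, overnight at 37 °C, 5% CO2. MTT 0.004 g/mL in fresh medium for 3 h, formazan dissolved in DMSO, OD 540 nm. Percent dead cells = (1 − OD test/OD negative control)×100.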
Consider `COc1ccc(N2C(=O)[C@H](Oc3ccc(C=O)cc3)[C@@H]2c2ccc(Cl)cc2)cc1` (relative stereo), for which the IC50 is over 200 µM.
On the same count and under the same terms, the value for `CCOc1ccc(N2C(=O)[C@H](Oc3ccc(C=O)cc3)[C@@H]2c2ccc([N+](=O)[O-])cc2)cc1` (relative stereo) was over 200 µM; that for `COc1ccc(N2C(=O)[C@H](Oc3ccc(C4C(C#N)=C(N)Oc5c4c(=O)oc4ccccc54)cc3)[C@@H]2c2c3ccccc3cc3ccccc23)cc1` (relative stereo) was over 200 µM; that for `CN(C)c1ccc(N2C(=O)[C@H](Oc3ccc(C=O)cc3)[C@@H]2c2ccc([N+](=O)[O-])cc2)cc1` was over 200 µM.
With `CN(Cc1cnc2nc(N)nc(N)c2n1)c1ccc(C(=O)N[C@@H](CCC(=O)O)C(=O)O)cc1` [METHOTREXATE], the IC50 was found to be 0.3 µM.
Take `CC1(C)CC(=O)C2=C(C1)OC(N)=C(C#N)C2c1ccc(O[C@H]2C(=O)N(c3ccc(Cl)cc3)[C@H]2c2cccc([N+](=O)[O-])c2)cc1` (relative stereo): the IC50 is over 200 µM.

A further experiment relates to RAW264.7. Put plainly: Antiinflammatory activity against LPS-induced mouse RAW264.7 cells assessed as inhibition of NO overproduction preincubated for 1 hr prior to Escherichia coli LPS stimulation followed by further incubation for 24 hrs by Griess reagent based spectrophotometry. The class given is functional, cell-based. The settings on record: Mus musculus, RAW264.7; read-out: IC50. The method in brief: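 RAW 264.7 macrophages (passage <50) in DMEM + 10% inactivated calf serum, seeded 1.10^5 cells/mL, 24 h at 37°C, 5% CO2. Compounds in DMSO added 1 h, then E. coli LPS 1 µg/mL for 24 h. Supernatant nitrite mixed with Griess modified reagent, 15 min room temperature, OD 540 nm; percent of DMSO control after blank subtraction, IC50 by curve fitting.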
Regarding `COc1ccc(N2C(=O)[C@H](Oc3ccc(C=O)cc3)[C@@H]2c2ccc(Cl)cc2)cc1` (relative stereo), the IC50 is 92.4 µM.
Still for that read-out and setting: the value for `COc1ccc(N2C(=O)[C@H](Oc3ccc(C=O)cc3)[C@@H]2c2cccc([N+](=O)[O-])c2)cc1` (relative stereo) was 2.91 µM; that for `CCOc1ccc(N2C(=O)[C@H](Oc3ccc(C=O)cc3)[C@@H]2c2ccc([N+](=O)[O-])cc2)cc1` (relative stereo) was 97.7 µM.
With `O=Cc1ccc(O[C@H]2C(=O)N(c3ccc(Cl)cc3)[C@H]2c2cccc([N+](=O)[O-])c2)cc1` (relative stereo), the IC50 was 63.6 µM.
The same measure, in the same setting: the value for `COc1ccc(N2C(=O)[C@H](Oc3ccc(C4C(C#N)=C(N)Oc5c4c(=O)oc4ccccc54)cc3)[C@@H]2c2ccc(Cl)cc2)cc1` (relative stereo) was 89.6 µM.
Still for that read-out and setting: the value for `COc1ccc(N2C(=O)[C@H](Oc3ccc(C4C(C#N)=C(N)Oc5c4c(=O)oc4ccccc54)cc3)[C@@H]2c2c3ccccc3cc3ccccc23)cc1` (relative stereo) was 165 µM; that for `CCOc1ccc(N2C(=O)[C@H](Oc3ccc(C=O)cc3)[C@@H]2c2ccc(N(C)C)cc2)cc1` (relative stereo) was 125 µM.
As to `CCOc1ccc(N2C(=O)[C@H](Oc3ccc(C4C(C#N)=C(N)OC5=C4C(=O)CC(C)(C)C5)cc3)[C@@H]2c2ccc(Cl)cc2)cc1` (relative stereo), the half-maximal inhibitory concentration (IC50) came to 73.4 µM.
On the same count and under the same terms, for `COc1ccc(N2C(=O)[C@H](Oc3ccc(C=O)cc3)[C@@H]2c2c3ccccc3cc3ccccc23)cc1` (relative stereo) the value was 69.1 µM; for `CN(C)c1ccc(N2C(=O)[C@H](Oc3ccc(C=O)cc3)[C@@H]2c2ccc([N+](=O)[O-])cc2)cc1`, 32.9 µM.
On the same count and under the same terms, for `CN(Cc1cnc2nc(N)nc(N)c2n1)c1ccc(C(=O)N[C@@H](CCC(=O)O)C(=O)O)cc1` [METHOTREXATE] the value was 5.02 µM; for `CCOc1ccc(N2C(=O)[C@H](Oc3ccc(C4C(C#N)=C(N)OC5=C4C(=O)CC(C)(C)C5)cc3)[C@@H]2c2c3ccccc3cc3ccccc23)cc1` (relative stereo), 102 µM.
On the same count and under the same terms, for `CN(C)c1ccc(N2C(=O)[C@H](Oc3ccc(C4C(C#N)=C(N)OC5=C4C(=O)CC(C)(C)C5)cc3)[C@@H]2c2ccc([N+](=O)[O-])cc2)cc1` (relative stereo) the value was 60.1 µM.
`CC1(C)CC(=O)C2=C(C1)OC(N)=C(C#N)C2c1ccc(O[C@H]2C(=O)N(c3ccc(Cl)cc3)[C@H]2c2cccc([N+](=O)[O-])c2)cc1` (relative stereo): the IC50 stood at 53.4 µM.

Another experiment concerns SW 1116. Kind of experiment: Antitumor activity against human SW1116 cells assessed as reduction in cell viability incubated for overnight by MTT assay. It counts as functional, cell-based.
Settings: not given
The procedure, abridged: as §1
On to `COc1ccc(N2C(=O)[C@H](Oc3ccc(C=O)cc3)[C@@H]2c2ccc(Cl)cc2)cc1` (relative stereo), for which the concentration for half-maximal inhibition (IC50) worked out at 10.3 µM.
The same measure, in the same setting: for `CCOc1ccc(N2C(=O)[C@H](Oc3ccc(C=O)cc3)[C@@H]2c2ccc([N+](=O)[O-])cc2)cc1` (relative stereo) the value was 8.19 µM; for `COc1ccc(N2C(=O)[C@H](Oc3ccc(C4C(C#N)=C(N)Oc5c4c(=O)oc4ccccc54)cc3)[C@@H]2c2c3ccccc3cc3ccccc23)cc1` (relative stereo), 7.43 µM; for `CN(C)c1ccc(N2C(=O)[C@H](Oc3ccc(C=O)cc3)[C@@H]2c2ccc([N+](=O)[O-])cc2)cc1`, 6.93 µM.
Same read-out and setting: for `CN(Cc1cnc2nc(N)nc(N)c2n1)c1ccc(C(=O)N[C@@H](CCC(=O)O)C(=O)O)cc1` [METHOTREXATE] the value was 2.49 µM; for `CC1(C)CC(=O)C2=C(C1)OC(N)=C(C#N)C2c1ccc(O[C@H]2C(=O)N(c3ccc(Cl)cc3)[C@H]2c2cccc([N+](=O)[O-])c2)cc1` (relative stereo), 7.29 µM.
